Data published in ChEMBL document CHEMBL3994624, “Antimalarial Pyrido[1,2-a]benzimidazoles: Lead Optimization, Parasite Life Cycle Stage Profile, Mechanistic Evaluation, Killing Kinetics, and in Vivo Oral Efficacy in a Mouse Model” (J Med Chem, 2017).
Values after ≈ are worked out from the molar mass of the structure shown. Active and inactive are the calls of the source. The calls are words filed in the database; no cut-off is given here.

Key:
[1] = tested on: Plasmodium berghei; assay: Antimalarial activity against GFP-fused Plasmodium berghei ANKA liver stage infected in HuH7 cells pretreated for 1 hr followed by parasite infection after 48 hrs by luciferase reporter gene assay; type: functional, cell-based; conditions: Huh-7
[2] = tested on: Ferriprotoporphyrin IX; assay: Inhibition of beta hematin formation in water/NP40/DMSO solution after 5 hrs
[3] = tested on: Plasmodium berghei; assay: Antimalarial activity against GFP-fused Plasmodium berghei ANKA liver stage infected in HuH7 cells pretreated for 1 hr followed by parasite infection at 1 uM after 48 hrs by luciferase reporter gene assay; type: functional, cell-based
[4] = tested on: Plasmodium falciparum; assay: Ratio of IC50 for chloroquine-sensitive Plasmodium falciparum NF54 after 24 hrs to IC50 for chloroquine-sensitive Plasmodium falciparum NF54 after 72 hrs; type: functional
[5] = tested on: Plasmodium falciparum; assay: Anti-plasmodial activity against multidrug resistant Plasmodium falciparum K1 by [3H]-hypoxanthine incorporation assay; type: functional
Summary of the method: (§1)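 P. falciparum asexual blood-stage growth inhibition by [3H]hypoxanthine incorporation; chloroquine and artesunate run as reference drugs in every experiment; IC50 given as mean of ≥2 independent experiments.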

[6] = Metabolic stability in Balb/c mouse liver microsomes assessed as compound remaining at 1 uM in presence of NADPH after 30 mins by LC-MS/MS analysis; type: ADME, microsome; conditions: read-out: Stability
Summary of the method: (§2)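 Mouse and human liver microsomes; % compound remaining after 30 min.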

[7] = tested on: Plasmodium falciparum; assay: Anti-plasmodial activity against chloroquine-sensitive Plasmodium falciparum NF54 by [3H]-hypoxanthine incorporation assay; type: functional; summary of the method: as §1
[8] = tested on: Ferriprotoporphyrin IX; assay: Inhibition of beta hematin formation in ring stage of chloroquine-sensitive Plasmodium falciparum NF54 assessed as decrease in haemozoin level at 0.5 to 3 times IC50 after 36 hrs by UV-vis spectra analysis
Summary of the method: (§3)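 Synchronized ring-stage parasites treated with increasing drug concentrations, then cellular fractionation. Free haem and haemozoin quantified as iron (fg/cell) and compared with untreated control; significance by p-values; parasite survival overlaid.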

[9] = tested on: Huh-7; assay: Cytotoxicity against human HuH7 cells at 1 to 10 uM after 48 hrs by Alamarblue assay; type: cell-based; conditions: huh-7, 48 h
[10] = Kinetic solubility of the compound in FaSSIF at pH 6.5 after 2 hrs by shake flask method; type: physicochemical; conditions: read-out: Kinetic_solubility
[11] = tested on: Ferriprotoporphyrin IX; assay: Inhibition of beta hematin formation in ring stage of chloroquine-sensitive Plasmodium falciparum NF54 assessed as increase in free heme level at 0.5 to 3 times IC50 after 36 hrs by UV-vis spectra analysis; summary of the method: as §3
[12] = Selectivity index, ratio of IC50 for CHO cells to IC50 for chloroquine-sensitive Plasmodium falciparum NF54; type: toxicity; conditions: hamster, read-out: Ratio IC50
Summary of the method: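 Selectivity index = IC50 CHO / IC50 PfNF54.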

[13] = tested on: CHO; assay: Cytotoxicity against CHO cells after by MTT assay; type: cell-based; conditions: Cricetulus griseus
[14] = tested on: Plasmodium berghei; assay: Antimalarial activity against GFP-fused Plasmodium berghei ANKA infected in mouse assessed as mouse mean survival days at 10 mg/kg, po administered once daily for 4 days; type: functional
Summary of the method: (§4)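 P. berghei-infected mice (n=3 per dose) dosed orally once daily on 4 consecutive days at 4, 24, 48 and 72 h after infection; compound in 90/10 Tween80/ethanol (v/v) diluted 10-fold with water. Read-outs were % parasitemia reduction, mean survival time in days and cure; mice with <40% parasitemia reduction euthanized on day 4.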

[15] = tested on: Plasmodium berghei; assay: Antimalarial activity against GFP-fused Plasmodium berghei ANKA infected in mouse assessed as reduction in parasitemia at 10 mg/kg, po administered once daily for 4 days by flow cytometry relative to control; type: functional; set-up: scale not given: the % may be the effect or the level left
Summary of the method: (§5)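 P. berghei-infected mice, 3 per group. Compound formulated in 90/10 Tween80/ethanol (v/v), diluted 10-fold with water, given orally once daily at 4, 24, 48 and 72 h post-infection. Outcomes: % parasitemia reduction versus untreated control, mean survival days, and cured/infected. Mice with <40% reduction euthanized on day 4.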

[16] = Oral bioavailability in C57/Bl6 mouse at 10 mg/kg administered via gavage by LC-MS method; type: ADME, organism-based; conditions: in vivo
Summary of the method: (§6)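 Mice (n=3) given a single oral dose of 10 mg/kg as a suspension in […] HPMC; plasma sampled over 24 h. Parameters were estimated by nonlinear mixed-effects modelling with a two-compartment disposition model, first-order absorption and elimination.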

[17] = Half life in C57/Bl6 mouse at 2.5 mg/kg, iv by LC-MS method; type: ADME, organism-based; conditions: in vivo
Summary of the method: (§7)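 Mice (n=3) given a single intravenous dose of 2.5 mg/kg in dimethylacetamide:polyethylene glycol:propylene glycol/ethanol (4:1) at 1:3:6; 24 h sampling. Parameters were fitted by nonlinear mixed-effects two-compartment model with first-order elimination.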

[18] = tested on: Plasmodium berghei; assay: Antimalarial activity against GFP-fused Plasmodium berghei ANKA infected in mouse assessed as protection against parasitemia at 3 mg/kg, po administered once daily for 4 days measured 30 days post infection by light microscopy; type: functional, organism-based; summary of the method: as §5
[19] = tested on: Plasmodium falciparum; assay: Ratio of IC50 for chloroquine-sensitive Plasmodium falciparum NF54 early 2/3 stage gametocytes to IC50 for chloroquine-sensitive Plasmodium falciparum NF54 late 4/5 stage gametocytes; type: functional
Summary of the method: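 Early (stage II/III) and late (stage IV/V) gametocytes tested in parallel luciferase reporter assays; stage preference = EG IC50/LG IC50.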

[20] = tested on: Plasmodium berghei; assay: Antimalarial activity against GFP-fused Plasmodium berghei ANKA infected in mouse assessed as reduction in parasitemia at 30 mg/kg, po administered once daily for 4 days by flow cytometry relative to control; type: functional; set-up: scale not given: the % may be the effect or the level left; summary of the method: as §5
[21] = Clearance in C57/Bl6 mouse at 2.5 mg/kg, iv by LC-MS method; type: ADME, organism-based; conditions: in vivo; summary of the method: as §7
[22] = Metabolic stability in human liver microsomes assessed as compound remaining at 1 uM in presence of NADPH after 30 mins by LC-MS/MS analysis; type: ADME, microsome; conditions: read-out: Stability; summary of the method: as §2
[23] = tested on: Plasmodium berghei; assay: Antimalarial activity against GFP-fused Plasmodium berghei ANKA infected in mouse assessed as reduction in parasitemia at 50 mg/kg, po administered once daily for 4 days by flow cytometry relative to control; type: functional; set-up: scale not given: the % may be the effect or the level left; summary of the method: as §5
[24] = tested on: Plasmodium berghei; assay: Antimalarial activity against GFP-fused Plasmodium berghei ANKA infected in mouse assessed as protection against parasitemia at 50 mg/kg, po administered once daily for 4 days measured 30 days post infection by light microscopy; type: functional, organism-based; summary of the method: as §5
[25] = Half life in C57/Bl6 mouse at 10 mg/kg, po administered via gavage by LC-MS method; type: ADME, organism-based; conditions: in vivo; summary of the method: as §6
[26] = tested on: Mus musculus; assay: AUC (0 to infinity) in C57/Bl6 mouse at 10 mg/kg, po administered via gavage by LC-MS method; type: ADME, organism-based; set-up: dose 10 mg/kg, route oral, time infinity; conditions: in vivo; summary of the method: as §6
[27] = tested on: Plasmodium falciparum; assay: Anti-plasmodial activity against chloroquine-sensitive Plasmodium falciparum NF54 late 4/5 stage gametocytes after 48 hrs by luciferin-luciferase reaction based bioluminescence assay; type: functional; conditions: NF54, 48 h
[28] = tested on: Plasmodium berghei; assay: Antimalarial activity against GFP-fused Plasmodium berghei ANKA infected in mouse assessed as mouse mean survival days at 50 mg/kg, po administered once daily for 4 days; type: functional; summary of the method: as §4
[29] = tested on: Plasmodium berghei; assay: Antimalarial activity against GFP-fused Plasmodium berghei ANKA infected in mouse assessed as mouse mean survival days at 3 mg/kg, po administered once daily for 4 days; type: functional; summary of the method: as §4
[30] = tested on: Plasmodium berghei; assay: Antimalarial activity against GFP-fused Plasmodium berghei ANKA infected in mouse assessed as reduction in parasitemia at 3 mg/kg, po administered once daily for 4 days by flow cytometry relative to control; type: functional; set-up: scale not given: the % may be the effect or the level left; summary of the method: as §5
[31] = Cmax in C57/Bl6 mouse at 10 mg/kg, po administered via gavage by LC-MS method; type: ADME, organism-based; set-up: dose 10 mg/kg, route oral; conditions: in vivo; summary of the method: as §6
[32] = Volume of distribution in C57/Bl6 mouse at 2.5 mg/kg, iv by LC-MS method; type: ADME, organism-based; conditions: in vivo; summary of the method: as §7
[33] = Tmax in C57/Bl6 mouse at 10 mg/kg, po administered via gavage by LC-MS method; type: ADME, organism-based; conditions: in vivo; summary of the method: as §6
[34] = tested on: Mus musculus; assay: AUC (0 to infinity) in C57/Bl6 mouse at 2.5 mg/kg, iv by LC-MS method; type: ADME, organism-based; set-up: dose 2.5 mg/kg, time infinity, route intravenous; conditions: in vivo; summary of the method: as §7
[35] = tested on: Plasmodium berghei; assay: Antimalarial activity against GFP-fused Plasmodium berghei ANKA infected in mouse assessed as protection against parasitemia at 10 mg/kg, po administered once daily for 4 days measured 30 days post infection by light microscopy; type: functional, organism-based; summary of the method: as §5
[36] = tested on: Plasmodium berghei; assay: Antimalarial activity against GFP-fused Plasmodium berghei ANKA infected in mouse assessed as mouse mean survival days at 30 mg/kg, po administered once daily for 4 days; type: functional; summary of the method: as §4

## N#Cc1c(-c2ccc(C(F)(F)F)cc2)c(F)c(NCCN2CCC(O)C2)n2c1nc1ccccc12 (stereo not drawn)
[1]
  IC50: 1.42 µM
[2]
  IC50: 120 µM
[3]
  Activity: Active
[4]
  Ratio IC50: 22
[5]
  IC50: 0.17 µM
[6]
  remaining at 0.5 h, 1 µM: 37%
[7]
  IC50: 0.19 µM
[8]
  inhibition: inactive
[9]
  Activity: Non-Toxic
[10]
  solubility kinetic at 2 h: 80 µM (≈ 38.7 µg/mL)
[11]
  inhibition: inactive
[12]
  selectivity ratio: 1080
[13]
  IC50: 206 µM

## CCNCCNc1cc(-c2ccc(C(F)(F)F)cc2)c(C#N)c2nc3cc(Cl)cc(Cl)c3n12
[14]
  MSD: 18 days
[15]
  Activity: 99.4%
[16]
  bioavailability: 30%
[17]
  half-life: 21 h
[18]
  Activity: inactive
[19]
  Ratio IC50: 1.2
[20]
  Activity: 99.4%
[21]
  clearance: 0.66 L/h/kg
[22]
  remaining at 0.5 h, 1 µM: 87%
[23]
  Activity: 98%
[24]
  Activity: Active
[25]
  half-life: 21 h
[26]
  AUC: 11.4 µM·h
[5]
  IC50: 0.04 µM
[6]
  remaining at 0.5 h, 1 µM: 87%
[7]
  IC50: 0.03 µM
[27]
  IC50: 1.44 µM
[28]
  MSD: 30 days
[29]
  MSD: 16 days
[9]
  Activity: Non-Toxic
[30]
  Activity: 99.4%
[10]
  solubility kinetic at 2 h: 20 µM (≈ 9.85 µg/mL)
[31]
  Cmax: 0.22 µM
[32]
  Vd: 19 L/kg
[33]
  Tmax: > 10 h
[34]
  AUC: 9.52 µM·h
[35]
  Activity: inactive
[12]
  selectivity ratio: 431
[13]
  IC50: 11.2 µM
[36]
  MSD: 30 days
